Converted amounts (≈) assume the structure as drawn. The source made the active and inactive calls. No cut-off for these calls is given here.
Assays:
[1] = biological target: P2Y purinoceptor 1 (Homo sapiens, UniProt P47900); assay: Antagonist activity at P2Y1 receptor in human platelets by FLIPR assay in presence of 2-methylthio-ADP
Procedure, shortened: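 Washed human platelets with endogenous P2Y1; calcium signalling read by FLIPR with reduced protein (~0.1% BSA); agonist 2-methylthio-ADP at 1 µM; IC50 given as mean ± SD.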

[2] = test system: Liver microsome; assay: Metabolic stability in human liver microsomes assessed as compound remaining; format: ADME
Procedure, shortened: (§1)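 Liver microsome stability: percent of compound remaining after incubation with […] (3 µM microsomes in some cases).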

[3] = test system: Liver microsome; assay: Metabolic stability in rat liver microsomes assessed as compound remaining; format: ADME; procedure, shortened: as §1
[4] = test system: Platelet; assay: Inhibition of ADP-induced platelet aggregation in platelet-rich human plasma; format: functional
Procedure, shortened: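 Human platelet-rich plasma; aggregation triggered by 10 µM ADP; IC50 determined.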

[5] = test system: Rattus norvegicus; assay: Antithrombotic activity in po dosed pentobarbital anesthetized rat assessed as reduction in FeCl2-induced thrombus weight administered 1 hr prior to FeCl2 challenge
[6] = test system: Rattus norvegicus; assay: Antithrombotic activity in pentobarbital anesthetized rat assessed as reduction in FeCl2-induced thrombus weight at 10 mg/kg, po administered 1 hr prior to FeCl2 challenge; format: functional; design: scale not given: the % may be the effect or the level left
Procedure, shortened: (§2)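 Pentobarbital-anesthetized rats; vehicle (1 ml/kg of 10% N,N-dimethylacetamide/90% dextrose 5% water) or 0.3, 1, 3, 10 mg/kg by oral gavage 1 h before FeCl2-induced carotid thrombosis or cuticle/mesenteric bleeding time. End points were thrombus weight and blood flow. Blood was drawn at the end of the thrombosis protocol for ex vivo aggregation. ID50 values derived; SEM reported.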

[7] = test system: Rattus norvegicus; assay: Toxicity in rat assessed as prolongation of cuticle bleeding time at 10 mg/kg, po relative to control; format: organism-based; design: dose 10 mg/kg, route oral; conditions: in vivo
Procedure, shortened: (§3)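 Pentobarbital-anesthetized rats dosed by oral gavage 1 h before bleeding-time induction. Vehicle was 1 ml/kg of 10% N,N-dimethylacetamide/90% dextrose 5% water, and compound was given at 0.3, 1, 3 and 10 mg/kg. Cuticle and mesenteric bleeding times were measured and expressed as fold prolongation relative to vehicle. Group sizes were indicated per group.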

[8] = test system: Rattus norvegicus; assay: Toxicity in rat assessed as prolongation of mesentric bleeding time at 10 mg/kg, po relative to control; format: organism-based; design: dose 10 mg/kg, route oral; conditions: in vivo; procedure, shortened: as §3
[9] = test system: Blood; assay: Drug uptake in rat blood at 0.3 mg/kg, po; format: ADME, organism-based; design: dose 0.3 mg/kg, route oral; conditions: in vivo, read-out: Drug uptake
[10] = test system: Oryctolagus cuniculus; assay: Cardiotoxicity in rabbit assessed as increase in QTc at 10 to 30 mg/kg, iv by surface electrocardiography; format: toxicity, organism-based; design: dose 10-30 mg/kg, route intravenous; conditions: in vivo
Procedure, shortened: (§4)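 Anesthetized rabbits given IV doses of 3, 10 and 30 mg/kg in increasing order; plasma concentrations measured; PR, QRS and QTc intervals read by surface ECG.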

[11] = biological target: P2Y purinoceptor 2 (Homo sapiens, UniProt P41231); assay: Antagonist activity at P2Y2 receptor (unknown origin)
P2Y purinoceptor 2, sequence (P41231 whole entry): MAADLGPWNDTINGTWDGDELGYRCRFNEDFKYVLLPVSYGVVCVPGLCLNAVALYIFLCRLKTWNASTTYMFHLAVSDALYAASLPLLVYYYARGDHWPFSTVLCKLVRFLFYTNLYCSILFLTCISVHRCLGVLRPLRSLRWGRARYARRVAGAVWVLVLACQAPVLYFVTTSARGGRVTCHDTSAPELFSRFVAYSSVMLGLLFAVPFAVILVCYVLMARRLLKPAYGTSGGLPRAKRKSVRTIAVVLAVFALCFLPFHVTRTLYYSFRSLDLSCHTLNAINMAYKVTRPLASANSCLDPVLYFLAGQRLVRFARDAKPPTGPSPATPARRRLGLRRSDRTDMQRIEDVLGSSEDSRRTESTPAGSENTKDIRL

[12] = Oral bioavailability in dog at 5 mg/kg; format: ADME, organism-based, Canis lupus familiaris; conditions: in vivo
Procedure, shortened: (§5)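 Dog and cynomolgus PK used the methanesulfonic acid salt at 0.2 mg/kg IV and 5 mg/kg PO; clearance, Vdss, half-life and oral bioavailability determined.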

[13] = Half life in cynomolgus monkey at 0.2 mg/kg, iv and 5 mg/kg, po; format: ADME, organism-based, Macaca fascicularis; conditions: in vivo; procedure, shortened: as §5
[14] = test system: Plasma; assay: Plasma concentration in rabbit at 3 mg/kg, iv; format: ADME, organism-based, Oryctolagus cuniculus; design: dose 3 mg/kg, route intravenous; conditions: in vivo; procedure, shortened: as §4
[15] = test system: Blood; assay: Drug uptake in rat blood at 1 mg/kg, po; format: ADME, organism-based; design: dose 1 mg/kg, route oral; conditions: in vivo, read-out: Drug uptake
[16] = Half life in dog at 0.2 mg/kg, iv and 5 mg/kg, po; format: ADME, organism-based, Canis lupus familiaris; conditions: in vivo; procedure, shortened: as §5
[17] = biological target: T1, P2X purinoceptor 1 (Homo sapiens, UniProt P51575); assay: Antagonist activity at P2X1 receptor (unknown origin) by FLIPR assay
T1 sequence (P51575 whole entry): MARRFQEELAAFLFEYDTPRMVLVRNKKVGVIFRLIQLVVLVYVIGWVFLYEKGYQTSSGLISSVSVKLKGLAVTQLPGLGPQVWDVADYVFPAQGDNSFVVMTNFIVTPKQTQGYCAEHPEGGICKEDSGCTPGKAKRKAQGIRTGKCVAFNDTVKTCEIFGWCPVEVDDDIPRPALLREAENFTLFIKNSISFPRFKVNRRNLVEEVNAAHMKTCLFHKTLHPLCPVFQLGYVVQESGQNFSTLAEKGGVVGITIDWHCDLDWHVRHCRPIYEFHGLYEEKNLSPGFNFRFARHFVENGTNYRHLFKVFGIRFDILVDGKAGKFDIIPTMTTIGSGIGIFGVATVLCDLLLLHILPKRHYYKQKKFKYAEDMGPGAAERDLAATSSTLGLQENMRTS

[18] = Volume of distribution at steady state in cynomolgus monkey at 0.2 mg/kg, iv and 5 mg/kg, po; format: ADME, organism-based, Macaca fascicularis; conditions: in vivo, read-out: Vdss; procedure, shortened: as §5
[19] = Volume of distribution at steady state in dog at 0.2 mg/kg, iv and 5 mg/kg, po; format: ADME, organism-based, Canis lupus familiaris; conditions: in vivo, read-out: Vdss; procedure, shortened: as §5
[20] = test system: Rattus norvegicus; assay: Ex vivo inhibition of platelet aggregation in po dosed pentobarbital anesthetized rat administered 1 hr prior to FeCl2 challenge; format: functional; procedure, shortened: as §2
[21] = Aqueous solubility of the compound at pH 6.5; format: physicochemical; conditions: aqueous medium
Procedure, shortened: (§6)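 Aqueous solubility taken on crystalline material: free base at pH 6.5, mono-methanesulfonic acid salt at pH 3.9.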

[22] = Plasma protein binding in human; format: ADME, cell-free; conditions: read-out: PPB (converted)
[23] = test system: Blood; assay: Drug uptake in rat blood at 3 mg/kg, po; format: ADME, organism-based; design: dose 3 mg/kg, route oral; conditions: in vivo, read-out: Drug uptake
[24] = test system: Rattus norvegicus; assay: Antiplatelet activity in pentobarbital anesthetized rat assessed as reduction in platelet aggregation at 10 mg/kg, po; format: functional; design: scale not given: the % may be the effect or the level left; procedure, shortened: as §2
[25] = biological target: P2Y purinoceptor 12 (Homo sapiens, UniProt Q9H244); assay: Antagonist activity at P2Y12 receptor (unknown origin)
P2Y purinoceptor 12, sequence (Q9H244 whole entry): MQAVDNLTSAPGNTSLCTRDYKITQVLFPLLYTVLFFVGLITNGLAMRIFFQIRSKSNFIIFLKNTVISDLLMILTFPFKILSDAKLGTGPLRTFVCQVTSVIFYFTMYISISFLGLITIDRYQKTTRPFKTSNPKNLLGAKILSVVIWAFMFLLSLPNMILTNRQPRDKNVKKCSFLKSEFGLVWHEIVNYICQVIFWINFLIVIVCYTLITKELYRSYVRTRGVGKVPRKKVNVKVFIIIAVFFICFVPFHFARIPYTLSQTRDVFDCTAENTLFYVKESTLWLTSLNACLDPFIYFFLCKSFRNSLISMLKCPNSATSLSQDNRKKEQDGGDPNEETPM

[26] = test system: Blood; assay: Drug uptake in rat blood at 10 mg/kg, po; format: ADME, organism-based; design: dose 10 mg/kg, route oral; conditions: in vivo, read-out: Drug uptake
[27] = biological target: hERG (KCNH2) (Homo sapiens, UniProt Q12809); assay: Inhibition of human ERG channel at 1 uM by patch clamp technique
hERG (KCNH2), sequence (Q12809 whole entry): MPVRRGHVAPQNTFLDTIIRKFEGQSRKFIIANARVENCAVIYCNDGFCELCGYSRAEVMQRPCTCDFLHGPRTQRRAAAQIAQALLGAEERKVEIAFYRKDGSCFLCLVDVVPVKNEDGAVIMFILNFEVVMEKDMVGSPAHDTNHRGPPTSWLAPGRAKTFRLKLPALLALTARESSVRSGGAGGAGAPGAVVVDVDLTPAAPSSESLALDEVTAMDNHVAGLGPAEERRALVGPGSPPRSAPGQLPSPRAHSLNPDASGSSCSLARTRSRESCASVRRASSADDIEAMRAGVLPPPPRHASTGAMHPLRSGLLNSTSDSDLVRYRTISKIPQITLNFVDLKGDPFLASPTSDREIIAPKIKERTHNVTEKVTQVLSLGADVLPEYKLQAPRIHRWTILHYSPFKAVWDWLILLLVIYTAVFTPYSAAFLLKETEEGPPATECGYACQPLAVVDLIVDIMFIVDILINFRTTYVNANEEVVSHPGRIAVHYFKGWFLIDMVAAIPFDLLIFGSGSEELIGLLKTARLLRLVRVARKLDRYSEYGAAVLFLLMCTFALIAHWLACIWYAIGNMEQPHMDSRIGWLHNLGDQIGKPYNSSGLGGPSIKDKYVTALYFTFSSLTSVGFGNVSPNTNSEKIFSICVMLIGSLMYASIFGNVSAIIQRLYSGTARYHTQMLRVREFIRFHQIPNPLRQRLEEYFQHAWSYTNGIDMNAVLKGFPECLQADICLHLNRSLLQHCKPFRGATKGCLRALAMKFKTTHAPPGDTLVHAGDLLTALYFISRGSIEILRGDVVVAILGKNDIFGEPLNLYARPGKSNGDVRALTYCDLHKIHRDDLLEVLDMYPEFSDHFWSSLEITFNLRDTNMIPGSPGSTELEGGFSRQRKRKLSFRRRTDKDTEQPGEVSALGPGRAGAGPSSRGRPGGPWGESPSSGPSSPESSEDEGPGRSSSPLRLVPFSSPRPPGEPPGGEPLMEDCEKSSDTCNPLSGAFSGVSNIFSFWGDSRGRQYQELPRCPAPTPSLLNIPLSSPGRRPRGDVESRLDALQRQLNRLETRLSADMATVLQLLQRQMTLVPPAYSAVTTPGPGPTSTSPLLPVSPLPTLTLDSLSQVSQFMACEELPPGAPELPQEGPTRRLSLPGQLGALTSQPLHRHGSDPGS
Procedure, shortened: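 hERG current measured in vitro by patch clamp at 1 µM.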

[28] = test system: Rattus norvegicus; assay: Antithrombotic activity in po dosed pentobarbital anesthetized rat assessed as maintainance of blood flow administered 1 hr prior to FeCl2 challenge; format: functional, organism-based; procedure, shortened: as §2
[29] = Clearance in cynomolgus monkey at 0.2 mg/kg, iv and 5 mg/kg, po; format: ADME, organism-based, Macaca fascicularis; conditions: in vivo; procedure, shortened: as §5
[30] = test system: Oryctolagus cuniculus; assay: Cardiotoxicity in rabbit assessed as PR interval at 3 to 30 mg/kg, iv by surface electrocardiography; format: toxicity, organism-based; design: dose 3-30 mg/kg, route intravenous; conditions: in vivo; procedure, shortened: as §4
[31] = Clearance in dog at 0.2 mg/kg, iv and 5 mg/kg, po; format: ADME, organism-based, Canis lupus familiaris; conditions: in vivo; procedure, shortened: as §5
[32] = Aqueous solubility of the compound at pH 3.9; format: physicochemical; conditions: aqueous medium, read-out: Activity; procedure, shortened: as §6
[33] = test system: Rattus norvegicus; assay: Toxicity in po dosed pentobarbital anesthetized rat assessed as prolongation of bleeding time measured after 1 hr; format: organism-based; conditions: in vivo; procedure, shortened: as §2
[34] = Plasma protein binding in rabbit; format: ADME, cell-free, Oryctolagus cuniculus; conditions: read-out: PPB (converted)
[35] = Oral bioavailability in cynomolgus monkey at 5 mg/kg; format: ADME, organism-based, Macaca fascicularis; conditions: in vivo; procedure, shortened: as §5
[36] = test system: Plasma; assay: Plasma concentration in rabbit at 30 mg/kg, iv; format: ADME, organism-based, Oryctolagus cuniculus; design: dose 30 mg/kg, route intravenous; conditions: in vivo; procedure, shortened: as §4
[37] = Plasma protein binding in rat; format: ADME, cell-free; conditions: read-out: PPB (converted)
[38] = test system: Plasma; assay: Plasma concentration in rabbit at 10 mg/kg, iv; format: ADME, organism-based, Oryctolagus cuniculus; design: dose 10 mg/kg, route intravenous; conditions: in vivo; procedure, shortened: as §4
[39] = test system: Rattus norvegicus; assay: Antithrombotic activity in pentobarbital anesthetized rat assessed as preservation of blood flow at 10 mg/kg, po administered 1 hr prior to FeCl2 challenge; format: functional, organism-based; design: dose 10 mg/kg; procedure, shortened: as §2
[40] = test system: Oryctolagus cuniculus; assay: Cardiotoxicity in rabbit assessed as QRS interval at 3 to 30 mg/kg, iv by surface electrocardiography; format: toxicity, organism-based; design: dose 3-30 mg/kg, route intravenous; conditions: in vivo; procedure, shortened: as §4

P2Y purinoceptor 1, sequence (P47900 whole entry): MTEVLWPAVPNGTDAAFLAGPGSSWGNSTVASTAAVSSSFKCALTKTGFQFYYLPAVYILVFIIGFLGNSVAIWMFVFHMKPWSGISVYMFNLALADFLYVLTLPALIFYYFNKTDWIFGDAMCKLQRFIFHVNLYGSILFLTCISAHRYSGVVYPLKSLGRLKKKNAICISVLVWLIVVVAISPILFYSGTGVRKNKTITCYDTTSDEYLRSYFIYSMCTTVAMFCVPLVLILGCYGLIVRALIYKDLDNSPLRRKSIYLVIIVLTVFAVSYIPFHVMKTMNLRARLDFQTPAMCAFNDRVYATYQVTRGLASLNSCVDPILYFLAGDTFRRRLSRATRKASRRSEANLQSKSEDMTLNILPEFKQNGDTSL

CC(C)(C)CN1CCC2(CC1)CN(c1ccccc1NC(=O)Nc1ccc(OC(F)(F)F)cc1)c1ccc(O)cc12
IC50 [1]: > 150 nM

CC(C)(C)CN1CCC2(CC1)CN(c1ccccc1NC(=O)Nc1ccc(OC(F)(F)F)cc1)c1c(O)ccc(Cl)c12
Stability [2]: 79%
IC50 [1]: 0.04 nM
Stability [3]: 88%
IC50 [4]: 450 nM

CC(C)(C)CN1CCC2(CC1)CN(c1ccccc1NC(=O)Nc1ccc(OC(F)(F)F)cc1)c1ccccc12
IC50 [5]: 470 nM

CC(C)(C)CN1CCC2(CC1)CN(c1ccccc1NC(=O)Nc1nc3ccc(Cl)cc3s1)c1c(O)ccc(Cl)c12
Stability [2]: 96%
IC50 [1]: 0.17 nM
Stability [3]: 93%
IC50 [4]: 320 nM

CC(C)(C)CN1CCC2(CC1)CN(c1ccccc1NC(=O)Nc1ccc(C(F)(F)F)cc1)c1c(O)ccc(Cl)c12
Stability [2]: 93%
IC50 [1]: 0.08 nM
Stability [3]: 93%
IC50 [4]: 400 nM

COC(=O)c1ccc(O)c2c1C1(CCN(CC(C)(C)C)CC1)CN2c1ccccc1NC(=O)Nc1ccc(OC(F)(F)F)cc1
Stability [2]: 48%
IC50 [1]: 0.15 nM
Stability [3]: 57%
IC50 [4]: 700 nM

COC(=O)[C@H](c1ccccc1Cl)N1CCc2sccc2C1 [CLOPIDOGREL]
Activity [6]: 67%
fold change (FC) [7]: 6.2
fold change (FC) [8]: 8.2

CC(C)(C)CN1CCC2(CC1)CN(c1ccccc1NC(=O)Nc1ccc(OC(F)(F)F)cc1)c1c(O)ccc(C#N)c12
Stability [2]: 59%
IC50 [1]: 0.04 nM
Stability [3]: 51%
IC50 [4]: 1100 nM

CC(C)(C)CN1CCC2(CC1)CN(c1ccccc1NC(=O)Nc1nc3ccc(Cl)nc3s1)c1c(O)ccc(Cl)c12
concentration [9]: 7 nM
Activity [10]: Non-toxic
IC50 [11]: > 10000 nM
bioavailability [12]: 27%
Stability [2]: 94%
half-life [13]: 8.2 h
Activity [6]: 66%
concentration [14]: 24000 nM
concentration [15]: 39 nM
half-life [16]: 9.4 h
IC50 [17]: 180 nM
Vd [18]: 3.3 L/kg
Vd [19]: 2.5 L/kg
fold change (FC) [7]: 2.5
Activity [20]: Dose-dependent effect
ED50 ([20]; read-out: ID50 (the source's name)): 6.6 mg/kg
solubility [21]: < 1 µg/mL
fraction unbound [22]: 0.007
fold change (FC) [8]: 2.2
IC50 [1]: 0.12 nM
concentration [23]: 81 nM
Stability [3]: 93%
Activity [24]: 74%
IC50 [25]: > 10000 nM
concentration [26]: 240 nM
inhibition at 1 µM [27]: 96%
Activity [28]: Dose-dependent effect
clearance [29]: 7.7 mL/min/kg
Activity [30]: Non-toxic
clearance [31]: 4 mL/min/kg
solubility [32]: 680 µg/mL (≈ 1110 µM)
Activity [33]: Dose-dependent effect
IC50 [5]: 130 nM
ED50 ([5]; po, read-out: ID50): 7.3 mg/kg
fraction unbound [34]: 0.007
bioavailability [35]: 22%
concentration [36]: 158000 nM
IC50 [4]: 130 nM
fraction unbound [37]: 0.002
concentration [38]: 62000 nM
Activity [39]: Active
Activity [40]: Non-toxic
